From ChEMBL document CHEMBL3044653, “Synthesis and herbicidal activity of 2-(substituted phenoxyacetoxy)alkyl-5,5-dimethyl-1,3,2-dioxaphosphinan-2-one” (J Agric Food Chem, 2012)

Tests used:
[1] = tested on: Brassica rapa subsp. chinensis; assay: Post-emergence herbicidal activity against Brassica rapa subsp. chinensis assessed as inhibition at 150 g/hectare by green house assay; format: functional
[2] = tested on: Radish; assay: Post-emergence herbicidal activity against Raphanus sativus (radish) assessed as inhibition at 75 g/hectare by green house assay; format: functional
[3] = tested on: Setaria viridis; assay: Post-emergence herbicidal activity against Setaria viridis (green foxtail) assessed as inhibition at 150 g/hectare treated at one-leaf stage by green house assay; format: functional
Procedure, shortened: (§1)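 Monocot weeds were sprayed postemergence in the greenhouse at the one-leaf stage with diluted formulation solutions. Primary dose was 150 g ai/ha, with follow-up doses of 75 and 37.5 g ai/ha for selected compounds. Activity is scored as percent herbicidal damage compared with an untreated control.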

[4] = tested on: Amaranthus retroflexus; assay: Post-emergence herbicidal activity against Amaranthus retroflexus assessed as inhibition at 75 g/hectare treated at two-leaf stage by green house assay; format: functional
Procedure, shortened: (§2)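 Greenhouse postemergence spray of diluted formulation solutions onto broadleaf weeds at the two-leaf stage. Primary screen at 150 g ai/ha, with selected compounds retested at 75 and 37.5 g ai/ha. Abutilon was tested at 150 g ai/ha only. Read-out is percent herbicidal damage relative to an untreated control.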

[5] = tested on: Ammannia baccifera; assay: Post-emergence herbicidal activity against Ammannia baccifera assessed as inhibition at 150 g/hectare by green house assay; format: functional
[6] = tested on: Brassica napus; assay: Toxicity in Brassica napus (oilseed rape) assessed as inhibition at 150 g/hectare; format: functional
Procedure, shortened: (§3)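 For crop selectivity, conventional crop varieties were planted in 12 cm diameter plots and given a postemergence treatment at 150 g ai/ha. Injury was scored as percent inhibition, with 0–10% classed as safe to the crop.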

[7] = tested on: Amaranthus retroflexus; assay: Post-emergence herbicidal activity against Amaranthus retroflexus assessed as inhibition at 37.5 g/hectare treated at two-leaf stage by green house assay; format: functional; procedure, shortened: as §2
[8] = tested on: Amaranthus retroflexus; assay: Post-emergence herbicidal activity against Amaranthus retroflexus assessed as inhibition at 150 g/hectare treated at two-leaf stage by green house assay; format: functional; procedure, shortened: as §2
[9] = tested on: Brassica juncea; assay: Post-emergence herbicidal activity against Brassica juncea assessed as inhibition at 37.5 g/hectare treated at two-leaf stage by green house assay; format: functional; procedure, shortened: as §2
[10] = tested on: Triticum aestivum; assay: Toxicity in Triticum aestivum (wheat) plant assessed as inhibition at 150 g/hectare; format: organism-based; conditions: in vivo; procedure, shortened: as §3
[11] = tested on: Gossypium hirsutum; assay: Toxicity in Gossypium hirsutum (cotton) plant assessed as inhibition at 150 g/hectare; format: organism-based; conditions: in vivo; procedure, shortened: as §3
[12] = tested on: Zea mays; assay: Toxicity in Zea mays (maize) plant assessed as inhibition at 150 g/hectare; format: organism-based; conditions: in vivo; procedure, shortened: as §3
[13] = tested on: Eclipta prostrata; assay: Post-emergence herbicidal activity against Eclipta prostrata assessed as inhibition at 75 g/hectare treated at two-leaf stage by green house assay; format: functional; procedure, shortened: as §2
[14] = tested on: Echinochloa crus-galli; assay: Post-emergence herbicidal activity against Echinochloa crus-galli (barnyard grass) assessed as inhibition at 75 g/hectare treated at one-leaf stage by green house assay; format: functional; procedure, shortened: as §1
[15] = tested on: Abutilon theophrasti; assay: Post-emergence herbicidal activity against Abutilon theophrasti (velvetleaf) assessed as inhibition at 150 g/hectare treated at two-leaf stage by green house assay; format: functional; procedure, shortened: as §2
[16] = tested on: Brassica rapa subsp. chinensis; assay: Post-emergence herbicidal activity against Brassica rapa subsp. chinensis assessed as inhibition at 75 g/hectare by green house assay; format: functional
[17] = tested on: Pontederia vaginalis; assay: Post-emergence herbicidal activity against Monochoria vaginalis assessed as inhibition at 75 g/hectare by green house assay; format: functional
[18] = tested on: Glycine max; assay: Toxicity in Glycine max (soybean) plant assessed as inhibition at 150 g/hectare; format: organism-based; conditions: in vivo; procedure, shortened: as §3
[19] = tested on: Digitaria sanguinalis; assay: Post-emergence herbicidal activity against Digitaria sanguinalis (hairy crabgrass) assessed as inhibition at 37.5 g/hectare treated at one-leaf stage by green house assay; format: functional; procedure, shortened: as §1
[20] = tested on: Setaria viridis; assay: Post-emergence herbicidal activity against Setaria viridis (green foxtail) assessed as inhibition at 37.5 g/hectare treated at one-leaf stage by green house assay; format: functional; procedure, shortened: as §1
[21] = tested on: Digitaria sanguinalis; assay: Post-emergence herbicidal activity against Digitaria sanguinalis (hairy crabgrass) assessed as inhibition at 75 g/hectare treated at one-leaf stage by green house assay; format: functional; procedure, shortened: as §1
[22] = tested on: Amaranthus retroflexus; assay: Post-emergence herbicidal activity against Amaranthus retroflexus assessed as inhibition at 75 g/hectare by green house assay; format: functional
[23] = tested on: Ammannia baccifera; assay: Post-emergence herbicidal activity against Ammannia baccifera assessed as inhibition at 75 g/hectare by green house assay; format: functional
[24] = tested on: Digitaria sanguinalis; assay: Post-emergence herbicidal activity against Digitaria sanguinalis (hairy crabgrass) assessed as inhibition at 150 g/hectare treated at one-leaf stage by green house assay; format: functional; procedure, shortened: as §1
[25] = tested on: Amaranthus retroflexus; assay: Post-emergence herbicidal activity against Amaranthus retroflexus assessed as inhibition at 150 g/hectare by green house assay; format: functional
[26] = tested on: Setaria viridis; assay: Post-emergence herbicidal activity against Setaria viridis (green foxtail) assessed as inhibition at 75 g/hectare treated at one-leaf stage by green house assay; format: functional; procedure, shortened: as §1
[27] = tested on: Radish; assay: Post-emergence herbicidal activity against Raphanus sativus (radish) assessed as inhibition at 150 g/hectare by green house assay; format: functional
[28] = tested on: Brassica juncea; assay: Post-emergence herbicidal activity against Brassica juncea assessed as inhibition at 150 g/hectare treated at two-leaf stage by green house assay; format: functional; procedure, shortened: as §2
[29] = tested on: Echinochloa crus-galli; assay: Post-emergence herbicidal activity against Echinochloa crus-galli (barnyard grass) assessed as inhibition at 150 g/hectare treated at one-leaf stage by green house assay; format: functional; procedure, shortened: as §1
[30] = tested on: Pontederia vaginalis; assay: Post-emergence herbicidal activity against Monochoria vaginalis assessed as inhibition at 150 g/hectare by green house assay; format: functional
[31] = tested on: Oryza sativa; assay: Toxicity in Oryza sativa (rice) plant assessed as inhibition at 150 g/hectare; format: organism-based; conditions: in vivo; procedure, shortened: as §3
[32] = tested on: Brassica juncea; assay: Post-emergence herbicidal activity against Brassica juncea assessed as inhibition at 150 g/hectare by green house assay; format: functional
[33] = tested on: Chenopodium album; assay: Post-emergence herbicidal activity against Chenopodium album assessed as inhibition at 150 g/hectare by green house assay; format: functional
[34] = tested on: Eclipta prostrata; assay: Post-emergence herbicidal activity against Eclipta prostrata assessed as inhibition at 150 g/hectare treated at two-leaf stage by green house assay; format: functional; procedure, shortened: as §2
[35] = tested on: Brassica juncea; assay: Post-emergence herbicidal activity against Brassica juncea assessed as inhibition at 75 g/hectare treated at two-leaf stage by green house assay; format: functional; procedure, shortened: as §2
[36] = tested on: Eclipta prostrata; assay: Post-emergence herbicidal activity against Eclipta prostrata assessed as inhibition at 37.5 g/hectare treated at two-leaf stage by green house assay; format: functional; procedure, shortened: as §2
[37] = tested on: Ipomoea nil; assay: Post-emergence herbicidal activity against Ipomoea nil (Japanese morning glory) assessed as inhibition at 75 g/hectare by green house assay; format: functional
[38] = tested on: Ipomoea nil; assay: Post-emergence herbicidal activity against Ipomoea nil (Japanese morning glory) assessed as inhibition at 150 g/hectare by green house assay; format: functional
[39] = tested on: Brassica juncea; assay: Post-emergence herbicidal activity against Brassica juncea assessed as inhibition at 75 g/hectare by green house assay; format: functional
[40] = tested on: Echinochloa crus-galli; assay: Post-emergence herbicidal activity against Echinochloa crus-galli (barnyard grass) assessed as inhibition at 37.5 g/hectare treated at one-leaf stage by green house assay; format: functional; procedure, shortened: as §1
[41] = tested on: Chenopodium album; assay: Post-emergence herbicidal activity against Chenopodium album assessed as inhibition at 75 g/hectare by green house assay; format: functional
[42] = tested on: Brassica oleracea; assay: Post-emergence herbicidal activity against Brassica oleracea assessed as inhibition at 75 g/hectare by green house assay; format: functional
[43] = tested on: Brassica rapa subsp. oleifera; assay: Post-emergence herbicidal activity against Brassica rapa subsp. oleifera assessed as inhibition at 150 g/hectare by green house assay; format: functional
[44] = tested on: Brassica oleracea; assay: Post-emergence herbicidal activity against Brassica oleracea assessed as inhibition at 150 g/hectare by green house assay; format: functional
[45] = tested on: Brassica rapa subsp. oleifera; assay: Post-emergence herbicidal activity against Brassica rapa subsp. oleifera assessed as inhibition at 75 g/hectare by green house assay; format: functional

## Cc1cc(Cl)ccc1OCC(=O)OC(C)P1(=O)OCC(C)(C)CO1 (stereo unspecified)
[1]
  inhibition at 150 g/ha: 80%
[2]
  inhibition at 75 g/ha: 80%
[3]
  inhibition at 150 g/ha: 0%
[4]
  inhibition at 75 g/ha: 100%
[5]
  inhibition at 150 g/ha: 100%
[6]
  inhibition at 150 g/ha: 40%
[7]
  inhibition at 37.5 g/ha: 80%
[8]
  inhibition at 150 g/ha: 100%
[9]
  inhibition at 37.5 g/ha: 80%
[10]
  inhibition (INH): 0%
[11]
  inhibition (INH): 20%
[12]
  inhibition (INH): 0%
[13]
  inhibition at 75 g/ha: 85%
[14]
  inhibition at 75 g/ha: 0%
[15]
  inhibition at 150 g/ha: 100%
[16]
  inhibition at 75 g/ha: 70%
[17]
  inhibition at 75 g/ha: 100%
[18]
  inhibition (INH): 20%
[19]
  inhibition at 37.5 g/ha: 0%
[20]
  inhibition at 37.5 g/ha: 0%
[21]
  inhibition at 75 g/ha: 0%
[22]
  inhibition at 75 g/ha: 100%
[23]
  inhibition at 75 g/ha: 100%
[24]
  inhibition at 150 g/ha: 0%
[25]
  inhibition at 150 g/ha: 100%
[26]
  inhibition at 75 g/ha: 0%
[27]
  inhibition at 150 g/ha: 80%
[28]
  inhibition at 150 g/ha: 100%
[29]
  inhibition at 150 g/ha: 30%
[30]
  inhibition at 150 g/ha: 100%
[31]
  inhibition (INH): 10%
[32]
  inhibition at 150 g/ha: 100%
[33]
  inhibition at 150 g/ha: 75%
[34]
  inhibition at 150 g/ha: 90%
[35]
  inhibition at 75 g/ha: 100%
[36]
  inhibition at 37.5 g/ha: 80%
[37]
  inhibition at 75 g/ha: 100%
[38]
  inhibition at 150 g/ha: 100%
[39]
  inhibition at 75 g/ha: 100%
[40]
  inhibition at 37.5 g/ha: 0%
[41]
  inhibition at 75 g/ha: 70%

## CC(OC(=O)COc1ccc(Cl)cc1Cl)P1(=O)OCC(C)(C)CO1 (stereo unspecified)
[1]
  inhibition at 150 g/ha: 85%
[2]
  inhibition at 75 g/ha: 90%
[3]
  inhibition at 150 g/ha: 30%
[4]
  inhibition at 75 g/ha: 75%
[5]
  inhibition at 150 g/ha: 100%
[6]
  inhibition at 150 g/ha: 40%
[42]
  inhibition at 75 g/ha: 80%
[7]
  inhibition at 37.5 g/ha: 70%
[8]
  inhibition at 150 g/ha: 95%
[9]
  inhibition at 37.5 g/ha: 90%
[10]
  inhibition (INH): 0%
[11]
  inhibition (INH): 30%
[43]
  inhibition at 150 g/ha: 100%
[12]
  inhibition (INH): 0%
[13]
  inhibition at 75 g/ha: 70%
[14]
  inhibition at 75 g/ha: 0%
[15]
  inhibition at 150 g/ha: 95%
[16]
  inhibition at 75 g/ha: 80%
[17]
  inhibition at 75 g/ha: 100%
[18]
  inhibition (INH): 30%
[19]
  inhibition at 37.5 g/ha: 0%
[20]
  inhibition at 37.5 g/ha: 0%
[44]
  inhibition at 150 g/ha: 90%
[21]
  inhibition at 75 g/ha: 0%
[22]
  inhibition at 75 g/ha: 75%
[23]
  inhibition at 75 g/ha: 100%
[24]
  inhibition at 150 g/ha: 30%
[25]
  inhibition at 150 g/ha: 95%
[26]
  inhibition at 75 g/ha: 0%
[27]
  inhibition at 150 g/ha: 95%
[28]
  inhibition at 150 g/ha: 95%
[29]
  inhibition at 150 g/ha: 30%
[30]
  inhibition at 150 g/ha: 100%
[31]
  inhibition (INH): 10%
[32]
  inhibition at 150 g/ha: 95%
[33]
  inhibition at 150 g/ha: 85%
[45]
  inhibition at 75 g/ha: 90%
[34]
  inhibition at 150 g/ha: 85%
[35]
  inhibition at 75 g/ha: 95%
[36]
  inhibition at 37.5 g/ha: 50%
[37]
  inhibition at 75 g/ha: 100%
[38]
  inhibition at 150 g/ha: 100%
[39]
  inhibition at 75 g/ha: 95%
[40]
  inhibition at 37.5 g/ha: 0%
[41]
  inhibition at 75 g/ha: 80%
